From ChEMBL document CHEMBL3526015, “Metabolism of the c-Fos/activator protein-1 inhibitor T-5224 by multiple human UDP-glucuronosyltransferase isoforms” (Drug Metab Dispos, 2011)
Each block holds one molecule with its values, some of them ahead of it.

Legend:
[1] = target: T1, UDP-glucuronosyltransferase 1A1 (Homo sapiens, UniProt P22309); assay: Drug level assessed as human UGT1A1-mediated compound formation from 5 to 50 uM T-5224 after 60 mins in presence of UDP-glucuronic acid using 0.05 to 0.2 mg/ml by HPLC method; format: ADME; conditions: recombinant enzyme, 1 h
T1 sequence (P22309 whole entry): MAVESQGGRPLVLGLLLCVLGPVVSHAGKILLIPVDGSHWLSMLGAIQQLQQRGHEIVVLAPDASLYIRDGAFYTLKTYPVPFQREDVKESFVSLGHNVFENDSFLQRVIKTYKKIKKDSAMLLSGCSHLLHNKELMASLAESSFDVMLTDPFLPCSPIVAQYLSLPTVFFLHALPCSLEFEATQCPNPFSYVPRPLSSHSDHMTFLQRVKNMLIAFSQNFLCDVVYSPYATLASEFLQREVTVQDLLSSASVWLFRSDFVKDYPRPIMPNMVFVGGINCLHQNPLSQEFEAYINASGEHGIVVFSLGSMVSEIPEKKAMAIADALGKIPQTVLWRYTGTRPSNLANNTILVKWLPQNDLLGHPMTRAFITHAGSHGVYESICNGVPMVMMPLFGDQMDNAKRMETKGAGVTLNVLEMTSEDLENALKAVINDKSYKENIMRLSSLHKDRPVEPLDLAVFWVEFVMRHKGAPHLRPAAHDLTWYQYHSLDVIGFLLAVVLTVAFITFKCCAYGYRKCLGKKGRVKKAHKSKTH
In short: (§1)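 Recombinant human UGT microsomes from baculovirus-infected insect cells, 0.1 mg protein/mL, in 50 mM Tris-HCl pH 7.5, 8 mM MgCl2, alamethicin. T-5224 in DMSO (2% v/v final). Preincubated 5 min at 37°C, started with 2 mM UDPGA, run 60 min at 37°C and stopped with acetonitrile. Glucuronides resolved by C18 HPLC with UV at 290 nm. Linearity was checked at 0.05–0.2 mg/mL protein and 10–60 min.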

Liver microsome [2] = assay: Drug level in pooled human liver microsomes treated with 10 uM T-5224 assessed as compound formation after 10 mins using 0.1 to 1.0 mg/ml microsomal protein content by HPLC method; format: ADME
In short: (§2)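 Pooled human liver microsomes at 0.5 mg protein/mL, or pooled intestinal microsomes at 0.25 mg/mL, in 50 mM Tris-HCl pH 7.5, 8 mM MgCl2, alamethicin, with 2 mM UDPGA. T-5224 at 10 μM, 10 min at 37°C after 5 min preincubation; stopped with acetonitrile. HPLC with UV at 290 nm. Linearity was tested over 0.1–1.0 mg/mL protein and 5–30 min.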

[3] = target: T1, UDP-glucuronosyltransferase 1A1; assay: Drug level assessed as human UGT1A1-mediated compound formation from 5 to 50 uM T-5224 after 60 mins in presence of UDP-glucuronic acid by HPLC method; format: ADME; conditions: recombinant enzyme, 1 h; in short: as §1
[4] = Drug level in pooled human intestinal microsomes treated with 10 uM T-5224 assessed as compound formation after 10 mins by HPLC method; format: ADME, Intestine, Microsome; in short: as §2
[5] = Drug level in pooled human intestinal microsomes treated with 10 uM T-5224 assessed as compound formation after 10 mins using 0.1 to 1.0 mg/ml microsomal protein content by HPLC method; format: ADME, Intestine, Microsome; in short: as §2
Liver microsome [6] = assay: Drug level in pooled human liver microsomes treated with 10 uM T-5224 assessed as compound formation after 5 to 30 mins by HPLC method; format: ADME; in short: as §2
[7] = target: T2, UDP-glucuronosyltransferase 1A3 (Homo sapiens, UniProt P35503); assay: Drug level assessed as human UGT1A3-mediated compound formation from 5 to 50 uM T-5224 after 10 to 60 mins in presence of UDP-glucuronic acid by HPLC method; format: ADME; conditions: recombinant enzyme; in short: as §1
T2 sequence (P35503 whole entry): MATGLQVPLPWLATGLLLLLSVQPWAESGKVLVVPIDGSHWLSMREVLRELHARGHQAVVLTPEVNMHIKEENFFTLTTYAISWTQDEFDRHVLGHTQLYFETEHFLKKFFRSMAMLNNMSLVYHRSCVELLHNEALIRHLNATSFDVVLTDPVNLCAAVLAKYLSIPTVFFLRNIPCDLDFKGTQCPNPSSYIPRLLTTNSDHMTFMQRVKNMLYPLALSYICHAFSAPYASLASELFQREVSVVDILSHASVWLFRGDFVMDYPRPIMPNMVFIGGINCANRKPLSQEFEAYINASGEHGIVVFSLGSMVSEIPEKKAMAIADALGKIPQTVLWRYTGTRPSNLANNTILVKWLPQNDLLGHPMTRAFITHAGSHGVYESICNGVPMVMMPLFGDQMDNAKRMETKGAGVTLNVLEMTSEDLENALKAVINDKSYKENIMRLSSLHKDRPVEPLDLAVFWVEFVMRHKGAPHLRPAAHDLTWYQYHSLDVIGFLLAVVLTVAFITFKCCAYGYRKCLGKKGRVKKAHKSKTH

[8] = Drug level in pooled human intestinal microsomes treated with 10 uM T-5224 assessed as compound formation after 5 to 30 mins by HPLC method; format: ADME, Intestine, Microsome; in short: as §2
[9] = target: T2, UDP-glucuronosyltransferase 1A3; assay: Drug level assessed as human UGT1A3-mediated compound formation from 5 to 50 uM T-5224 after 60 mins in presence of UDP-glucuronic acid by HPLC method; format: ADME; conditions: recombinant enzyme, 1 h; in short: as §1
[10] = target: T1, UDP-glucuronosyltransferase 1A1; assay: Drug level assessed as human UGT1A1-mediated compound formation from 5 to 50 uM T-5224 after 10 to 60 mins in presence of UDP-glucuronic acid by HPLC method; format: ADME; conditions: recombinant enzyme; in short: as §1
Liver microsome [11] = assay: Drug level in pooled human liver microsomes treated with 10 uM T-5224 assessed as compound formation after 10 mins by HPLC method; format: ADME; in short: as §2
[12] = target: T2, UDP-glucuronosyltransferase 1A3; assay: Drug level assessed as human UGT1A3-mediated compound formation from 5 to 50 uM T-5224 after 60 mins in presence of UDP-glucuronic acid using 0.05 to 0.2 mg/ml by HPLC method; format: ADME; conditions: recombinant enzyme, 1 h; in short: as §1
Liver microsome [13] = assay: Drug level in pooled human liver microsomes treated with T-5224 assessed as compound formation in presence of UDPGA by LC-MS/MS method; format: ADME
[14] = substrate: O=C(O)CCc1cc(C(=O)c2ccc(OC3CCCC3)cc2O)ccc1OCc1ccc2c(O)noc2c1; assay: Drug metabolism assessed as human UGT1A8-mediated T-5224 hydroxyl O-glucuronide formation after 10 to 60 mins in presence of UDP-glucuronic acid by HPLC method; format: ADME
In short: (§3)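 Kinetics used recombinant UGT1A1, 1A3 or 1A8 (0.1 mg protein/mL) with T-5224 at 1–50 μM, 2 mM UDPGA and 60 min at 37°C, in triplicate. G2/G3 were measured by HPLC at 290 nm and fitted to a substrate-inhibition model (Vmax, Km, Ksi). UGT content was quantified by immunoblot, and kcat = Vmax/E0 was derived from it.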

[15] = substrate: O=C(O)CCc1cc(C(=O)c2ccc(OC3CCCC3)cc2O)ccc1OCc1ccc2c(O)noc2c1; assay: Drug metabolism assessed as Kcat to Km ratio for human UGT1A1-mediated T-5224 acyl O-glucuronide formation per mg protein after 10 to 60 mins in presence of UDP-glucuronic acid by HPLC method; format: ADME
In short: (§4)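 Recombinant human UGT1A1 from baculovirus-infected insect cells, 0.1 mg protein/mL, in 50 mM Tris-HCl pH 7.5 with 8 mM MgCl2 and alamethicin. T-5224 at 10–50 μM (2% DMSO final). After 5 min preincubation at 37°C, 2 mM UDPGA starts the reaction; 60 min at 37°C, stopped with acetonitrile. Glucuronides quantified by HPLC-UV at 290 nm, triplicate points. Substrate-inhibition fit gives Vmax, Km and Ksi. kcat = Vmax/E0, with UGT content taken from immunoblot.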

[16] = substrate: O=C(O)CCc1cc(C(=O)c2ccc(OC3CCCC3)cc2O)ccc1OCc1ccc2c(O)noc2c1; assay: Drug metabolism assessed as human UGT1A1-mediated T-5224 acyl O-glucuronide formation after 10 to 60 mins in presence of UDP-glucuronic acid by HPLC method; format: ADME; in short: as §4
[17] = substrate: O=C(O)CCc1cc(C(=O)c2ccc(OC3CCCC3)cc2O)ccc1OCc1ccc2c(O)noc2c1; assay: Drug metabolism assessed as human UGT1A1-mediated T-5224 hydroxyl O-glucuronide formation after 10 to 60 mins in presence of UDP-glucuronic acid by HPLC method; format: ADME; in short: as §4
[18] = substrate: O=C(O)CCc1cc(C(=O)c2ccc(OC3CCCC3)cc2O)ccc1OCc1ccc2c(O)noc2c1; assay: Drug metabolism assessed as Kcat to Km ratio for human UGT1A1-mediated T-5224 hydroxyl O-glucuronide formation per mg protein after 10 to 60 mins in presence of UDP-glucuronic acid by HPLC method; format: ADME; in short: as §4
[19] = substrate: O=C(O)CCc1cc(C(=O)c2ccc(OC3CCCC3)cc2O)ccc1OCc1ccc2c(O)noc2c1; assay: Drug metabolism assessed as human UGT1A3-mediated T-5224 acyl O-glucuronide formation after 10 to 60 mins in presence of UDP-glucuronic acid by HPLC method; format: ADME; in short: as §3
[20] = substrate: O=C(O)CCc1cc(C(=O)c2ccc(OC3CCCC3)cc2O)ccc1OCc1ccc2c(O)noc2c1; assay: Drug metabolism assessed as Kcat to Km ratio for human UGT1A3-mediated T-5224 acyl O-glucuronide formation per mg protein after 10 to 60 mins in presence of UDP-glucuronic acid by HPLC method; format: ADME; in short: as §3
[21] = substrate: O=C(O)CCc1cc(C(=O)c2ccc(OC3CCCC3)cc2O)ccc1OCc1ccc2c(O)noc2c1; assay: Drug metabolism assessed as Kcat to Km ratio for human UGT1A3-mediated T-5224 hydroxyl O-glucuronide formation per mg protein after 10 to 60 mins in presence of UDP-glucuronic acid by HPLC method; format: ADME; in short: as §3
[22] = substrate: O=C(O)CCc1cc(C(=O)c2ccc(OC3CCCC3)cc2O)ccc1OCc1ccc2c(O)noc2c1; assay: Drug metabolism assessed as human UGT1A3-mediated T-5224 hydroxyl O-glucuronide formation after 10 to 60 mins in presence of UDP-glucuronic acid by HPLC method; format: ADME; in short: as §3

Drug metabolism [1]: Dose-dependent effect
Drug metabolism (Liver microsome [2]): Dose-dependent effect
Drug metabolism [3]: metabolite_detected
Drug metabolism [4]: metabolite_detected
Drug metabolism [5]: Dose-dependent effect
Drug metabolism (Liver microsome [6]): Dose-dependent effect
Drug metabolism [7]: Dose-dependent effect
Drug metabolism [8]: Dose-dependent effect
Drug metabolism [9]: metabolite_detected
Drug metabolism [10]: Dose-dependent effect
Drug metabolism (Liver microsome [11]): metabolite_detected
Drug metabolism [12]: Dose-dependent effect
Drug metabolism (Liver microsome [13]): metabolite_detected
Molecule: O=C(CCc1cc(C(=O)c2ccc(OC3CCCC3)cc2O)ccc1OCc1ccc2c(O)noc2c1)O[C@@H]1O[C@H](C(=O)O)[C@@H](O)[C@H](O)[C@H]1O

B1: UDP-glucuronosyltransferase 1A8 (Homo sapiens) (protein)
chain: MARTGWTSPIPLCVSLLLTCGFAEAGKLLVVPMDGSHWFTMQSVVEKLILRGHEVVVVMPEVSWQLGKSLNCTVKTYSTSYTLEDLDREFMDFADAQWKAQVRSLFSLFLSSSNGFFNLFFSHCRSLFNDRKLVEYLKESSFDAVFLDPFDACGLIVAKYFSLPSVVFARGIACHYLEEGAQCPAPLSYVPRILLGFSDAMTFKERVRNHIMHLEEHLFCQYFSKNALEIASEILQTPVTAYDLYSHTSIWLLRTDFVLDYPKPVMPNMIFIGGINCHQGKPLPMEFEAYINASGEHGIVVFSLGSMVSEIPEKKAMAIADALGKIPQTVLWRYTGTRPSNLANNTILVKWLPQNDLLGHPMTRAFITHAGSHGVYESICNGVPMVMMPLFGDQMDNAKRMETKGAGVTLNVLEMTSEDLENALKAVINDKSYKENIMRLSSLHKDRPVEPLDLAVFWVEFVMRHKGAPHLRPAAHDLTWYQYHSLDVIGFLLAVVLTVAFITFKCCAYGYRKCLGKKGRVKKAHKSKTH
Km [14]: 6.05 µM
Vmax [14]: 0.000206 µmol/min
kcat [14]: 0.00184 s⁻¹
kcat/Km [14]: 303 M⁻¹ s⁻¹

B2: UDP-glucuronosyltransferase 1A1 (Homo sapiens) (protein)
chain: T1 sequence (P22309 whole entry)
kcat/Km [15]: 903 M⁻¹ s⁻¹
Km [16]: 7.91 µM
kcat [16]: 0.0072 s⁻¹
Km [17]: 5.56 µM
kcat [17]: 0.00158 s⁻¹
kcat/Km [18]: 284 M⁻¹ s⁻¹

B3: UDP-glucuronosyltransferase 1A3 (Homo sapiens) (protein)
chain: T2 sequence (P35503 whole entry)
Km [19]: 7.21 µM
kcat [19]: 0.00182 s⁻¹
kcat/Km [20]: 252 M⁻¹ s⁻¹
kcat/Km [21]: 774 M⁻¹ s⁻¹
Km [22]: 17.9 µM
kcat [22]: 0.0138 s⁻¹
